Source: the array DNA melting data of Ke et al. (doi:10.1101/2024.01.08.574731)

Assays:
[1] = melting temperature; fluorescence melt of hairpins on a sequencing array, two-state fit, raised by 9.35 °C to match UV melts; conditions: sodium 0.088 M
In short: (§1)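 Cy3 fluorescence of library hairpins on a sequenced MiSeq flow cell, with annealed Cy3 and quencher oligos, was imaged in 50 mM Na-HEPES pH 8.0, 25 mM NaCl in 2.5 °C steps up to 60 °C. Signals were normalised to pre-quench Cy3 and to control variants. Melting temperature and folding enthalpy came from bootstrapped two-state fits, inverse-variance combined over four replicates. Fitted temperatures were raised by 9.35 °C to match UV melts.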

[2] = folding enthalpy; higher = less favourable; fluorescence melt of hairpins on a sequencing array, two-state fit; conditions: sodium 0.088 M
In short: as §1

## GAAGCCGAAAGGCGCTTC ((((((....)))..)))
[1]
  Tm: 56.2 °C
[2]
  folding enthalpy: -14.1 kcal/mol

## GAAGCGACGAAAGTCTTC (((..(((....))))))
[1]
  Tm: 27.9 °C
[2]
  folding enthalpy: -9.61 kcal/mol

## GAAGCGCGAAAGCGTTTC (((.(((....))).)))
[1]
  Tm: 56 °C
[2]
  folding enthalpy: -23.1 kcal/mol

## GAAGCGGGAAACCACTTC ((((.((....)).))))
[1]
  Tm: 41.8 °C
[2]
  folding enthalpy: -32.1 kcal/mol

## GAAGCGGGAAACTGCTTC (((((.(....).)))))
[1]
  Tm: 53 °C
[2]
  folding enthalpy: -40.4 kcal/mol

## GAAGCTGGAAACGGCTTC (((((.(....).)))))
[1]
  Tm: 53.4 °C
[2]
  folding enthalpy: -42.9 kcal/mol

## GAAGCTGGAAACGGTTTC (((.(.(....).).)))
[1]
  Tm: 26 °C
[2]
  folding enthalpy: -10.3 kcal/mol

## GAAGGACCGAAAGGTTTC (((..(((....))))))
[1]
  Tm: 24 °C
[2]
  folding enthalpy: -10.4 kcal/mol

## GAAGGACGAAAGTCATTC (((.(((....))).)))
[1]
  Tm: 52.1 °C
[2]
  folding enthalpy: -30.8 kcal/mol

## GAAGGCGAAAGCCCTTC ((((((....))).)))
[1]
  Tm: 52.1 °C
[2]
  folding enthalpy: -15.3 kcal/mol

## GAAGGCGAAAGCCCTTTC ((((((....)))..)))
[1]
  Tm: 37.6 °C
[2]
  folding enthalpy: -10 kcal/mol

## GAAGGCGCGAAAGCGTTC (((..(((....))))))
[1]
  Tm: 30.9 °C
[2]
  folding enthalpy: -9.37 kcal/mol

## GAAGGCGGAAACGTCTTC ((((.((....)).))))
[1]
  Tm: 53.1 °C
[2]
  folding enthalpy: -45.1 kcal/mol

## GAAGGGGGAAACCCCTCC (.(((((....))))).)
[1]
  Tm: 36.5 °C
[2]
  folding enthalpy: -13.1 kcal/mol

## GAAGGGGGAAACCTCTTC ((((.((....)).))))
[1]
  Tm: 43.1 °C
[2]
  folding enthalpy: -27.7 kcal/mol

## GAAGGGGGAAACTCCTTC (((((.(....).)))))
[1]
  Tm: 45.6 °C
[2]
  folding enthalpy: -25.6 kcal/mol

## GAAGGTGCGAAAGCATTC (((..(((....))))))
[1]
  Tm: 18.4 °C
[2]
  folding enthalpy: -6.16 kcal/mol

## GAAGGTGGAAACACCTTC (((((((....)))))))
[1]
  Tm: 64.6 °C
[2]
  folding enthalpy: -37.7 kcal/mol

## GAAGGTGGAAACATCTTC ((((.((....)).))))
[1]
  Tm: 41.6 °C
[2]
  folding enthalpy: -30.8 kcal/mol

## GAAGGTGGAAACGTCTTC ((((..(....)..))))
[1]
  Tm: 36.2 °C
[2]
  folding enthalpy: -33 kcal/mol

## GAAGTACGAAAGTAGTTC (((.(((....))).)))
[1]
  Tm: 46.8 °C
[2]
  folding enthalpy: -34.8 kcal/mol

## GAAGTACGAAAGTATTTC (((.(((....))).)))
[1]
  Tm: 40.5 °C
[2]
  folding enthalpy: -28.9 kcal/mol

## GAAGTAGGAAACTGCTTC ((((.((....)).))))
[1]
  Tm: 43.3 °C
[2]
  folding enthalpy: -34.4 kcal/mol

## GAAGTCCGAAAGGAATTC (((.(((....))).)))
[1]
  Tm: 50.1 °C
[2]
  folding enthalpy: -30.9 kcal/mol

## GAAGTGACGAAAGTCTTC (((..(((....))))))
[1]
  Tm: 27.8 °C
[2]
  folding enthalpy: -8.64 kcal/mol

## GAAGTGCGAAAGCAATTC (((.(((....))).)))
[1]
  Tm: 52.8 °C
[2]
  folding enthalpy: -28.2 kcal/mol

## GAAGTGGGAAACTACTTC (((((.(....).)))))
[1]
  Tm: 43.1 °C
[2]
  folding enthalpy: -37.4 kcal/mol

## GAAGTGGGAAACTGCTTC ((((..(....)..))))
[1]
  Tm: 39.6 °C
[2]
  folding enthalpy: -26.1 kcal/mol

## GAAGTTGGAAACAACTCC (.(((((....))))).)
[1]
  Tm: 34.1 °C
[2]
  folding enthalpy: -19.2 kcal/mol

## GAAGTTGGAAACAATTTC (((.(((....))).)))
[1]
  Tm: 35 °C
[2]
  folding enthalpy: -20.4 kcal/mol

## GAAGTTGGAAACGACTTC (((((.(....).)))))
[1]
  Tm: 47.4 °C
[2]
  folding enthalpy: -39 kcal/mol

## GAATAAGGAAACTTGTTC (((.(((....))).)))
[1]
  Tm: 29.6 °C
[2]
  folding enthalpy: -17 kcal/mol

## GAATACGAAAGTATTTC ((((((....))).)))
[1]
  Tm: 38.3 °C
[2]
  folding enthalpy: -15.8 kcal/mol

## GAATACGCGAAAGCGTTC (((..(((....))))))
[1]
  Tm: 26.7 °C
[2]
  folding enthalpy: -7.08 kcal/mol

## GAATACGGAAACGTACTC ((.((((....)))).))
[1]
  Tm: 28.4 °C
[2]
  folding enthalpy: -9.11 kcal/mol

## GAATATGGAAACATGTTC (((.(((....))).)))
[1]
  Tm: 37.6 °C
[2]
  folding enthalpy: -32.6 kcal/mol

## GAATCAGGAAACTGATCC (.(((((....))))).)
[1]
  Tm: 32.6 °C
[2]
  folding enthalpy: -15.4 kcal/mol

## GAATCAGGAAACTGGTTC (((.(((....))).)))
[1]
  Tm: 42.6 °C
[2]
  folding enthalpy: -31.2 kcal/mol

## GAATCCCGAAAGGGCTTC (((.(((....))).)))
[1]
  Tm: 41.9 °C
[2]
  folding enthalpy: -19.1 kcal/mol

## GAATCCCGAAAGGGTTC (((.(((....))))))
[1]
  Tm: 48.1 °C
[2]
  folding enthalpy: -17.9 kcal/mol

## GAATCCGAAAGGATTTTC ((((((....)))..)))
[1]
  Tm: 48.9 °C
[2]
  folding enthalpy: -15.7 kcal/mol

## GAATCCGGAAACGGACTC ((.((((....)))).))
[1]
  Tm: 36.2 °C
[2]
  folding enthalpy: -17.9 kcal/mol

## GAATCGGGAAACCGATCC (.(((((....))))).)
[1]
  Tm: 39 °C
[2]
  folding enthalpy: -15.6 kcal/mol

## GAATGAGAAATCATTC ((((((....))))))
[1]
  Tm: 43 °C
[2]
  folding enthalpy: -26.8 kcal/mol

## GAATGAGGAAACTTATTC ((((.((....)).))))
[1]
  Tm: 29.6 °C
[2]
  folding enthalpy: -20.4 kcal/mol
